These molecules were tested against T1, Vitamin K epoxide reductase complex subunit 1 (Bos taurus, UniProt Q6B4J2) (assay: Apparent kinetic constant for Vitamin K epoxide reductase).
T1 sequence (Q6B4J2 whole entry): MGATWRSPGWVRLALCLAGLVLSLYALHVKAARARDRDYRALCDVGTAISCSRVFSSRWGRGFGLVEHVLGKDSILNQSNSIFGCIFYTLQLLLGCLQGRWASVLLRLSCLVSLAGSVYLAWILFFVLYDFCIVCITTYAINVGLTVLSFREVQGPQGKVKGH
Method in brief: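 Beef liver microsomes (0.8 mg) as vitamin K1 epoxide reductase source, 0.02% Emulgen 911. Vitamin K1 epoxide varied (10, 12.5, 16.5, 25, 40 μM) with 5 mM DTT, analogue at 0, 20, 40, 60 μM. Double-reciprocal plots built; Ki taken from replots of Km,app against analogue concentration. Also run at 40 μM epoxide with DTT varied 0.33–2.0 mM.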
`C/C(=C\CC12OC1(C(F)F)C(=O)c1ccccc1C2=O)CCCC(C)CCCC(C)CCCC(C)C` (stereo not drawn) showed a Ki of 63 µM.
`C/C(=C\CC12OC1(CCl)C(=O)c1ccccc1C2=O)CCCC(C)CCCC(C)CCCC(C)C` (stereo not drawn) gave a Ki of 74 µM.
With `C/C(=C\CC12OC1(CF)C(=O)c1ccccc1C2=O)CCCC(C)CCCC(C)CCCC(C)C` (stereo not drawn) the Ki was 17 µM.
For `C/C(=C\CC12OC1(C=O)C(=O)c1ccccc1C2=O)CCCC(C)CCCC(C)CCCC(C)C` (stereo not drawn), the Ki was 26 µM.
`CC(C)CCCC(C)CCCC(C)CCCC(C)CC(F)C12OC1(C)C(=O)c1ccccc1C2=O` (stereo not drawn) was tested, and the Ki was 100 µM.
`C/C(=C\CC12OC1(CO)C(=O)c1ccccc1C2=O)CCCC(C)CCCC(C)CCCC(C)C` (stereo not drawn) was tested, and the Ki was 8 µM.
`C/C(=C\C(O)C12OC1(C)C(=O)c1ccccc1C2=O)CCCC(C)CCCC(C)CCCC(C)C` (stereo not drawn) gave a Ki of 43 µM.
Molecule `CC(C)CCCC(C)CCCC(C)CCCC(C)CC(O)C12OC1(C)C(=O)c1ccccc1C2=O` (stereo not drawn) has a Ki of 63 µM.

Reference: ChEMBL document CHEMBL1124804, “Substituted vitamin K epoxide analogues. New competitive inhibitors and substrates of vitamin K1 epoxide reductase” (J Med Chem, 1990)
